# Calls of active or inactive are those of the source. The calls are words filed in the database; no cut-off is given here.
# Assays:
# Hep 3B2 [1] = test: Anti-proliferative activity against human Hep3B cells assessed as decrease in TNF-alpha mRNA level at 80 nM incubated for 24 hrs in presence of SGBS CM by qRT-PCR analysis; assay type: functional, cell-based
# Hep 3B2 [2] = test: Anti-proliferative activity against human Hep3B cells assessed as reduction in cell viability at 80 nM measured after 24 hrs in presence of 17-AAG under SGBS CM treatment by Fluoro Fire-Blue ProViaTox assay relative to control
# Hep 3B2 [3] = test: Downregulation of ZFP64 mRNA expression in human Hep3B cells at 80 nM incubated for 24 hrs in presence of 17-AAG by qRT-PCR analysis
# Hep 3B2 [4] = test: Anti-proliferative activity against human Hep3B cells assessed as increase in Caspase 7 expression at 80 nM incubated for 24 hrs by qRT-PCR analysis; assay type: functional, cell-based
# Hep 3B2 [5] = test: Anti-proliferative activity against human Hep3B cells assessed as decrease in leptin mRNA level at 80 nM incubated for 24 hrs in presence of SGBS CM by qRT-PCR analysis; assay type: functional, cell-based
# HepG2 [6] = test: Effect on human HepG2 cells assessed as reduction in HDAC1 mRNA level at 80 nM incubated for 24 hrs by qRT-PCR analysis; assay type: functional, cell-based
# How it was run: (§1)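 HepG2 (EMEM) and Huh7 (DMEM) cells, both with 10% FBS, treated with 30% differentiated-SGBS conditioned medium with or without 80 nM drug. HDAC1 RNA given as fold change versus untreated cells or between treatments (n = 3).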
# Hep 3B2 [7] = test: Anti-proliferative activity against human Hep3B cells assessed as decrease in STAT3 mRNA level at 80 nM incubated for 24 hrs in presence of SGBS CM by qRT-PCR analysis; assay type: functional, cell-based
# Hep 3B2 [8] = test: Downregulation of HDAC1 expression in human Hep3B cells at 80 nM incubated for 24 hrs in presence of 17-AAG by qRT-PCR analysis; assay type: functional, cell-based
# Hep 3B2 [9] = test: Effect on human Hep3B cells assessed as reduction of HDAC global activity at 80 nM incubated for 24 hrs in presence of SGBS CM by FluoroFire HDAC Activity Assay Kit relative to control; assay type: functional; set-up: scale not given: the % may be the effect or the level left
# How it was run: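 Hep3B cells treated 24 h with 80 nM drug, alone or with 30% SGBS conditioned medium. Lysates made with lysis reagent (15 min, room temperature, shaking), spun, and supernatant used. Preincubated 20 min at 37°C, then Emerald substrate added for 1 h at 37°C. Fluorescence read at Ex 490/Em 525 nm. HeLa nuclear extract as positive control, HeLa extract with trichostatin A as negative control (n = 3).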
# Hep 3B2 [10] = test: Anti-proliferative activity against human Hep3B cells assessed as cell proliferation at incubated for 24 hrs by Fluoro Fire-Blue ProViaTox assay; assay type: functional, cell-based; conditions: dose 20-100 nM
# Hep 3B2 [11] = test: Downregulation of STAT3 mRNA expression in human Hep3B cells at 80 nM incubated for 24 hrs in presence of 17-AAG by qRT-PCR analysis; assay type: functional, cell-based
# How it was run: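 Hep3B cells given 80 nM drug, 17-AAG (50 nM) or both for 24 h. STAT3 and a gene panel (BCL-2, HSP90, ZFP64) measured at RNA level. Triplicates, three independent experiments, mean ± SD.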
# Hep 3B2 [12] = test: Upregulation of BAX expression in human Hep3B cells at 80 nM incubated for 24 hrs by qRT-PCR analysis; assay type: functional, cell-based
# How it was run: (§2)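 RNA levels of BCL-2, BIM, BAX and BAD measured in Hep3B cells after 24 h with 80 nM drug. Triplicates, three independent experiments, t-test.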
# Huh-7 [13] = test: Anti-proliferative activity against human Huh-7 cells assessed as reduced cell proliferation at 80 nM incubated for 24 hrs by Fluoro Fire-Blue ProViaTox assay; assay type: functional, cell-based
# Hep 3B2 [14] = test: Downregulation of BCL2 mRNA expression in human Hep3B cells at 80 nM incubated for 24 hrs in presence of 17-AAG by qRT-PCR analysis; assay type: functional, cell-based
# Huh-7 [15] = test: Anti-proliferative activity against human Huh-7 cells assessed as reduced cell proliferation at 80 nM incubated for 24 hrs in presence of SGBS CM by Fluoro Fire-Blue ProViaTox assay; assay type: functional, cell-based
# Hep 3B2 [16] = test: Anti-proliferative activity against human Hep3B cells assessed as reduced cell proliferation at 80 nM incubated for 24 hrs by Fluoro Fire-Blue ProViaTox assay; assay type: functional, cell-based
# Huh-7 [17] = test: Effect on human Huh-7 cells assessed as reduction in HDAC1 mRNA level at 80 nM incubated for 24 hrs by qRT-PCR analysis; assay type: functional, cell-based; how it was run: as §1
# Hep 3B2 [18] = test: Anti-proliferative activity against human Hep3B cells assessed as increase in IL-10 mRNA level at 80 nM incubated for 24 hrs in presence of SGBS CM by qRT-PCR analysis; assay type: functional, cell-based
# HepG2 [19] = test: Anti-proliferative activity against human HepG2 cells assessed as reduced cell proliferation at 80 nM incubated for 24 hrs by Fluoro Fire-Blue ProViaTox assay; assay type: functional, cell-based
# Hep 3B2 [20] = test: Anti-proliferative activity against human Hep3B cells assessed as increase in BAX mRNA level at 80 nM incubated for 24 hrs by qRT-PCR analysis; assay type: functional, cell-based
# Hep 3B2 [21] = test: Upregulation of BIM expression in human Hep3B cells at 80 nM incubated for 24 hrs by qRT-PCR analysis; assay type: functional, cell-based; how it was run: as §2
# Hep 3B2 [22] = test: Anti-proliferative activity against human Hep3B cells assessed as increase in cleaved Caspase 8 level at 80 nM incubated for 24 hrs in presence of SGBS CM by Tetraplex-Assay Kit analysis; assay type: functional, cell-based
# How it was run: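 Hep3B seeded at 20000 cells/well overnight, then treated with 30% differentiated SGBS conditioned medium with or without resminostat 80 nM for 24 h. Tetraplex caspase substrate buffer added during treatment for real-time cleavage read-out: Caspase 3/7 at Ex 535/Em 620 nm, Caspase 8 at Ex 490/Em 525 nm, Caspase 9 at Ex 370/Em 450 nm. Compared with controls or between treatments; n = 3.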
# Hep 3B2 [23] = test: Downregulation of BCL2 expression in human Hep3B cells at 80 nM incubated for 24 hrs by qRT-PCR analysis; assay type: functional, cell-based
# Hep 3B2 [24] = test: Anti-proliferative activity against human Hep3B cells assessed as reduced cell proliferation at 80 nM for 24 hrs in presence of DZNep by Fluoro Fire-Blue ProViaTox assay relative to control; assay type: functional; set-up: scale not given: the % may be the effect or the level left
# Hep 3B2 [25] = test: Anti-proliferative activity against human Hep3B cells assessed as decrease in VEGF mRNA level at 80 nM incubated for 24 hrs in presence of SGBS CM by qRT-PCR analysis; assay type: functional, cell-based
# Hep 3B2 [26] = test: Anti-proliferative activity against human Hep3B cells assessed as increase in Caspase 8 expression at 80 nM incubated for 24 hrs by qRT-PCR analysis; assay type: functional, cell-based
smiles,measurement,setting,value
CN(C)Cc1ccc(S(=O)(=O)n2ccc(/C=C/C(=O)NO)c2)cc1 [RESMINOSTAT],Activity,Hep 3B2 [1],Active
same,Activity,Hep 3B2 [2],31.47%
same,Activity,Hep 3B2 [3],Active
same,Activity,Hep 3B2 [4],Active
same,Activity,Hep 3B2 [5],Active
same,Activity,HepG2 [6],Active
same,Activity,Hep 3B2 [7],Active
same,Activity,Hep 3B2 [8],Active
same,Activity,Hep 3B2 [9],52.67%
same,Activity,Hep 3B2 [10],Dose-Dependent Effect
same,Activity,Hep 3B2 [11],Active
same,Activity,Hep 3B2 [12],Active
same,Activity,Huh-7 [13],Active
same,Activity,Hep 3B2 [14],Active
same,Activity,Huh-7 [15],Active
same,Activity,Hep 3B2 [16],Active
same,Activity,Huh-7 [17],Active
same,Activity,Hep 3B2 [18],Active
same,Activity,HepG2 [19],Active
same,Activity,Hep 3B2 [20],Active
same,Activity,Hep 3B2 [21],Active
same,Activity,Hep 3B2 [22],Active
same,Activity,Hep 3B2 [23],Active
same,Activity,Hep 3B2 [24],11.76%
same,Activity,Hep 3B2 [25],Active
same,Activity,Hep 3B2 [26],Active

# From ChEMBL document CHEMBL5674881, “The therapeutic properties of resminostat for hepatocellular carcinoma” (2018)
